Screening results deposited in PubChem by Sanford-Burnham Center for Chemical Genomics.
A selection: hits, their analogues and other compounds. The true share with any hit is near 1.7%.
Scp1 inh: blocks human Scp-1 phosphatase activity; Q9GZU7; Recombinant Scp1, phosphopeptide, malachite green phosphate absorbance; inhibition, % at 20 µM; hit rate 0.88% among 340,000; AID 493091;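 active = inhibition above about 50% at 20 µM, limit read from the data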;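 also: plate controls were DMSO wells with enzyme for no effect and wells lacking enzyme for full effect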
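System: truncated SCP-1 phosphatase (76-261aa); medium: Tris acetate buffer pH 5.5 with MgCl2 and Tween-20; incubation: 45 min room-temperature reaction, 5 min colour, 30 min stabiliser; compound: single 20 µM dose, 1% DMSO; reagent: Phosphorylated 17-residue peptide substrate; read-out: % inhibition at 20 µM; technique: colorimetric free-phosphate detection, absorbance 630 nm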
SUMO1 PPI mod: SUMO1-SIM interaction modulation; P63165; SUMO1 binding to a labelled peptide, TR-FRET, 1 h; inhibition, % at 20 µM; hit rate 0.33% among 360,000; AID 602429; in the data active = inhibition above about 37%
LMPTP block: blocks human LMPTP phosphatase | P24666 | inhibition, % at 20 µM | hit rate 0.22% among 360,000 | recombinant LMPTP-A, OMFP fluorogenic substrate, fluorescence intensity | AID 651560;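 active = compounds that cut the enzyme signal by at least half of the control window in the single-dose screen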;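 also: plate controls were DMSO wells with enzyme plus substrate for no effect and substrate without enzyme for full effect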
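Test system: LMPTP-A, protein tyrosine phosphatase of low molecular weight; Input: 0.625 nM enzyme; Incubation: 50 min dark incubation at room temperature; Signal: endpoint fluorescence intensity from OMFP dephosphorylation; Read-out basis: % inhibition versus control wells.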
STEP block: STEP (human) phosphatase inhibition; inhibition, % at 20 µM; hit rate 0.25% among 360,000; recombinant STEP, OMFP fluorogenic substrate, fluorescence; P54829;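 active = inhibition at 20 µM, scaled per plate between control wells, above about 37%, limit read from the data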;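 also: 0% = DMSO with enzyme and substrate and 100% = substrate only without enzyme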
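medium = Bis-Tris buffer pH 6.0, 2.5 mM DTT, 0.005% Tween 20 | test system = STEP (striatal-enriched tyrosine phosphatase) enzyme, cell-free | measure = normalized % inhibition | compound dosing = 20 µM, 1% DMSO | also added = 25 µM OMFP | schedule = reaction 20 min, ambient temperature | measured by = fluorescence read at 480 nm ex / 540 nm em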
DNMT1 block: DNMT1 (human) enzyme inhibition | P26358 | inhibition (reported as % activation of signal), % at 10 µM | hit rate 0.83% among 360,000 | DNMT1 molecular beacon, Hinp1I cleavage, fluorescence; in the data active = inhibition above about 50%
Target sequence (P26358 504-1616 limits assumed): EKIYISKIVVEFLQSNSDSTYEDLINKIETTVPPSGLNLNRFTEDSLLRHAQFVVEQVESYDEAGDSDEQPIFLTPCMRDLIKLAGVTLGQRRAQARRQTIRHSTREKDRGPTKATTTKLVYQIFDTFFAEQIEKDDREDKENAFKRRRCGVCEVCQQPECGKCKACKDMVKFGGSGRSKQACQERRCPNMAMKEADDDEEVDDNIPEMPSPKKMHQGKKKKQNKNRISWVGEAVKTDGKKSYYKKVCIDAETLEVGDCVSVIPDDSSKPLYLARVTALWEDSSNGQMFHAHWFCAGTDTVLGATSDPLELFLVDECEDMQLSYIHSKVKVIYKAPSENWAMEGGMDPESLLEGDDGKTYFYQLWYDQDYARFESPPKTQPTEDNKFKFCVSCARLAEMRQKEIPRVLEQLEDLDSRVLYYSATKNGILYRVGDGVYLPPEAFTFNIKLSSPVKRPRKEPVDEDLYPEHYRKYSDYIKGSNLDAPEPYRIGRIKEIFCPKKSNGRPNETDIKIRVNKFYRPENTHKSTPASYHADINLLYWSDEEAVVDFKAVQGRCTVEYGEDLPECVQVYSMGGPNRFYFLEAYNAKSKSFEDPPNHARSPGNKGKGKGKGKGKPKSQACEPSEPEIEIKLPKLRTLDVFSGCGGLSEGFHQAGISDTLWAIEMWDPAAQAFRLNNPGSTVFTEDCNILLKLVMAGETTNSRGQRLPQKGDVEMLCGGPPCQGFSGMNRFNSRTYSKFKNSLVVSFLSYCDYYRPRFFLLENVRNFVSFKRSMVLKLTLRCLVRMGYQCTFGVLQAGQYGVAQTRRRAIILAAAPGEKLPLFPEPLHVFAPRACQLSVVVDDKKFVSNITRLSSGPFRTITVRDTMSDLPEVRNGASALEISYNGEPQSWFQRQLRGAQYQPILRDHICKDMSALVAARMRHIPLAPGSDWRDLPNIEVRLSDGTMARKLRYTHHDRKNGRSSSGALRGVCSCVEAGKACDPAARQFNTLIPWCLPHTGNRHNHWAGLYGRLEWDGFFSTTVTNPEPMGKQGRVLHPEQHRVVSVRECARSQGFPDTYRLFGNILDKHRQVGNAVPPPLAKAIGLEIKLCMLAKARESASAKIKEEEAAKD
Scp1 confirm: confirmation of human Scp-1 phosphatase inhibitors. shares compounds with Scp1 inh. recombinant SCP-1 catalytic domain, phosphate release, malachite green absorbance. inhibition, % at 20 µM. hit rate 61% among 2,500. AID 540281;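 also: plate controls were DMSO with enzyme for no effect and buffer wells lacking enzyme for full effect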
Scp-1 MG ctr: counter-screen for Scp-1 inhibitors: colorimetric interference; 2,500 tested, under 10 active; AID 540313; apparent inhibition (interference), % at 20 µM; shares compounds with Scp1 inh; Colorimetric interference counterscreen, malachite green absorbance 630 nm;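 also: compounds added after enzyme reaction finished so only phosphate colour detection is probed; plate controls were DMSO wells with completed Scp-1 reaction for no effect and substrate wells lacking enzyme for full effect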
Scp1 DSF: binds human Scp-1, shifting its melting temperature | shares compounds with Scp1 inh | Recombinant SCP1, Sypro Orange thermal shift Tm | thermal shift relative to vanadate control, % at 40 µM | hit rate 25% among 1,500 | AID 540329;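 active = substances whose mean melting-temperature shift, as a percentage of the reference inhibitor's shift, reaches about 5.3%, limit read from the data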;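 also: 0% = Tm of DMSO wells and 100% = Tm with sodium orthovanadate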
* = called active by the depositor; · = no result shown.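 The calls were made as follows, unless noted: active = inhibition of at least 30% at 20 µM; inactive = the rest.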

SMILES	Scp1 inh	SUMO1 PPI mod	LMPTP block	STEP block	DNMT1 block	Scp1 confirm	Scp-1 MG ctr	others
C/C(=N\Nc1ccc(Cl)c(C(=O)O)c1)c1ccc[nH]1	73*	32	0	4	6	59*	-13	Scp1 DSF=17*
CCOC(=O)c1c(NC(=O)COC(=O)c2cnccn2)sc(C(=O)NC)c1C	1	-1	-1	2	1	·	·
O=C(CCCCCNC(=O)c1ccccc1)N/N=C/c1ccco1	52*	-4	0	0	19	32*	-11	Scp1 DSF=-11
CCC1(c2ccccc2)NC(=O)N(CC(=O)N(C)CC(=O)Nc2cccc(OC)c2)C1=O (stereo unspecified)	-4	6	-2	-2	-2	·	·
CCCCn1c(SCC(=O)NCc2ccco2)nnc1-c1ccco1	0	3	0	0	0	·	·
Cc1[nH]c2ccccc2c1C(=O)CNc1nccs1	96*	0	1	0	-3	-6	-7
O=C1CCCC(O)=C1N=Nc1cccc(C(=O)O)c1	61*	1	5	5	43	·	·
O=C1NCCN1CCNS(=O)(=O)c1ccc(F)c(Cl)c1	-7	3	-1	-1	2	-18	-15
CC(=O)N=c1c(C#N)cc2c(=O)n3cccc(C)c3nc2n1Cc1ccco1	70*	20	3	17	49	25	-19
Cc1ccc(NC(=O)CSc2nc3[nH]ncc3c(=O)[nH]2)cc1Cl	58*	10	0	-3	-9	29	-13
CCOC(=O)C1CCN(S(=O)(=O)c2ccc3c(c2)CCCN3C(C)=O)CC1	-6	-6	0	-1	0	·	·
CC(=O)NC(=S)Nc1ccc(NC(=S)NC(=O)/C=C/c2ccco2)cc1	-7	-2	11	8	8	·	·
COc1cc2c(cc1OC)C(C)N(S(=O)(=O)c1ccc(Cl)nc1)CC2 (stereo unspecified)	-9	3	0	2	-1	·	·
C/C(CC(=O)NC1CCCCC1)=N\NC(=O)Cc1ccc(-c2ccccc2)cc1	69*	4	1	2	15	86*	-5	Scp1 DSF=-7
O=C(COc1ccccc1Cl)Nc1ccc(C(=O)O)cc1NC(=O)COc1ccccc1Cl	3	6	-1	-2	2	·	·
O=C(Nc1nnc([C@H]2C[C@H](O)[C@@H](CO)O2)s1)C(c1ccccc1)c1ccccc1	·	-2	0	1	3	·	·
NC(=O)C1C2CCC(C2)C1C(N)=O (stereo unspecified)	5	-3	-2	0	-2	·	·
O=C(NNC(=O)c1ccccc1F)c1ccc(Cl)c(S(=O)(=O)N2CCOCC2)c1	57*	7	0	-2	3	-12	-13
CN(/N=C/c1ccncc1)C1=NCCN1	85*	-4	-2	1	-1	-3	-11
COc1ccc(N2CCN(S(=O)(=O)c3cnc[nH]3)CC2)cc1	9	0	-1	-5	1	·	·
COc1ccc(-n2c(C)cc(/C=C/c3nc(O)c([N+](=O)[O-])c(=O)[nH]3)c2C)cc1	66*	9	16	3	44	59*	-18	Scp1 DSF=5
COc1nc(-c2ccccc2)ccc1-c1noc(-c2ccco2)n1	99*	5	2	2	-9	-6	-17
Cc1ccc(OCC(=O)Nc2ccc(CN3CCOCC3)cc2)cc1	70*	1	0	-1	1	-12	-15
